What is called pEC50 is the negative decadic logarithm of the EC50, by convention in mol/L.

Activity and EC50 data for ten compounds are collected here from ChEMBL document CHEMBL3297677, “A new 9-alkyladenine-cyclic methylglyoxal diadduct activates wt- and F508del-cystic fibrosis transmembrane conductance regulator (CFTR) in vitro and in vivo” (Eur J Med Chem, 2014).

pEC50: −log10 of the molar value. Active and inactive are the calls of the source. The rule behind the calls is not given here.

In series [1] the target is T1, Cystic fibrosis transmembrane conductance regulator (Homo sapiens, UniProt P13569). In words: Activation of wild-type CFTR (unknown origin) expressed in forskolin-stimulated CHO cells assessed as increase in iodide efflux at 100 uM by gamma counting. The class given is cell-based. An outline of the steps: (§1)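 Iodide efflux with a robotic system. Cells were loaded at 37 °C for 30 min in Krebs' solution with 1 mM KI and Na¹²⁵I so the label reached equilibrium. The first three aliquots (t0–t2) in cold Krebs' buffer gave the baseline, and compound medium was used for t3–t8. Residual radioactivity was extracted with 0.1 M NaOH/0.1% SDS and gamma-counted. Relative rate = k_peak − k_basal (min⁻¹), expressed as % of maximal activation. EC50 came from nonlinear regression.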
Target sequence in this assay (P13569 whole entry, looked up): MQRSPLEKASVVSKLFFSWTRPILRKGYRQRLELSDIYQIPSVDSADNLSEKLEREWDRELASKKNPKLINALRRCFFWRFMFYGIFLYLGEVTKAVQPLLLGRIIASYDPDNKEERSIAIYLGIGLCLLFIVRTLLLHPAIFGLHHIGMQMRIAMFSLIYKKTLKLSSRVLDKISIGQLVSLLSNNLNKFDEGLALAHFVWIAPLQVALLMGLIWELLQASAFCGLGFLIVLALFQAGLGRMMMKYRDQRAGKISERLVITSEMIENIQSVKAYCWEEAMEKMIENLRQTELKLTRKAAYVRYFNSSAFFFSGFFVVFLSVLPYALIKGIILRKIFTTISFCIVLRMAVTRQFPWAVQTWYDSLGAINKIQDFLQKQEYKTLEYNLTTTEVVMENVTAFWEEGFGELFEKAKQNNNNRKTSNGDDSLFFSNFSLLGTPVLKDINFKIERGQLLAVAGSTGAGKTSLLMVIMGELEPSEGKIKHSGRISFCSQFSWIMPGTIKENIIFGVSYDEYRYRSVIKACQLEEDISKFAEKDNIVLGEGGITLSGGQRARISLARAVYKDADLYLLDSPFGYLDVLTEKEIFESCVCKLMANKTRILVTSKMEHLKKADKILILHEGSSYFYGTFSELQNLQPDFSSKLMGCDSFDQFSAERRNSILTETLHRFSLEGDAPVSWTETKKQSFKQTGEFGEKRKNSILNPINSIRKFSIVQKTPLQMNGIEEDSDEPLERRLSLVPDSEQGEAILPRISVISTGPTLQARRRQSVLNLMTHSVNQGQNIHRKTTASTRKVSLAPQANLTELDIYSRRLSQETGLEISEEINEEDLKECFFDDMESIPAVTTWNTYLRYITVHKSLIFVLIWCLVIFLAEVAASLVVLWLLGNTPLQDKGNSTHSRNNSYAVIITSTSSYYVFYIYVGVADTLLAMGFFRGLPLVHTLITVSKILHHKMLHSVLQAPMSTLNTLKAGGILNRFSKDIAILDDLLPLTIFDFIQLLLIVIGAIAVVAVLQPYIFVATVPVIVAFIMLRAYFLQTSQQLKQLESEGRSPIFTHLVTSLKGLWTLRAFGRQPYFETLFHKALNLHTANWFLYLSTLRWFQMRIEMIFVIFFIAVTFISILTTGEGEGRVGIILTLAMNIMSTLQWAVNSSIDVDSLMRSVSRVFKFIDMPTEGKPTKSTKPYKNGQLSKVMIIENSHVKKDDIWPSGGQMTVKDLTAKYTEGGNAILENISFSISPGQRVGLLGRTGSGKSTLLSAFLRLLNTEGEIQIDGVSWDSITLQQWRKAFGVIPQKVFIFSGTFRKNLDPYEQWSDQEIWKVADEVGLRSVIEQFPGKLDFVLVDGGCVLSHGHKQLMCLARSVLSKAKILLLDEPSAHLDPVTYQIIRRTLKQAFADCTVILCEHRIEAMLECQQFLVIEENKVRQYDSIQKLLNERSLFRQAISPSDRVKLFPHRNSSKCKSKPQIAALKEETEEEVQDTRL

Series [2] deals with CHO. In words: Cytotoxicity against wild-type CFTR transfected CHO cells upto 300 uM after 24 hrs by MTT assay. The class given is cell-based, Cricetulus griseus. Conditions: chinese hamster. In outline:
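Wt-CFTR CHO cells were exposed for 24 h, and viability was read by MTT reduction to formazan. Controls were untreated cells and cells deprived of medium for 24 h.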

Series [3] addresses T1, Cystic fibrosis transmembrane conductance regulator. In words: Activation of wild-type CFTR (unknown origin) expressed in forskolin-stimulated CHO cells assessed as increase in iodide efflux by gamma counting. The class given is cell-based. An outline of the steps: as §1
Target sequence in this assay (P13569 whole entry): as the sequence (P13569 whole entry, looked up) above
Series [4] shares this target. In words: Activation of CFTR in forskolin-stimulated human MM39 cells by DiSBAC2(3) dye based fluorescence analysis. The series is classed as cell-based. An outline of the steps: (§2)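 Human tracheal gland MM39 cells were imaged cell by cell with the potential-sensitive oxonol probe DiSBAC2(3) (ex 535 nm, em 560 nm). Signal is Fx = (Ft − F0)/F0 × 100 relative to the time of stimulus addition. Histograms show the stable fluorescence variation, as mean ± SEM. The CFTR inhibitor CFTRinh-172 was used at 1 µM. Runs were done with or without forskolin.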
Target sequence in this assay (P13569 whole entry, looked up): as above

Series [5] has the same target. In words: Activation of CFTR in forskolin-stimulated human MM39 cells by DiSBAC2(3) dye based fluorescence analysis in presence of 1 uM CFTRinh-172. The class given is cell-based. An outline of the steps:
as §2
Target sequence in this assay (P13569 whole entry, looked up): as above

Series [6] shares this target. In words: Activation of CFTR in human MM39 cells by DiSBAC2(3) dye based fluorescence analysis. The class given is cell-based. In outline:
as §2
Target sequence in this assay (P13569 whole entry, looked up): as above

The target is the same in series [7]. In words: Activation of CFTR in human MM39 cells by DiSBAC2(3) dye based fluorescence analysis in presence of 1 uM CFTRinh-172. The series is classed as cell-based. An outline of the steps: as §2
Target sequence in this assay (P13569 whole entry, looked up): as above
Series [8] deals with Cystic fibrosis transmembrane conductance regulator (Homo sapiens), P13569 [F508del]. In words: (§3) Activation of CFTR F508 deletion mutant in forskolin-stimulated and miglustat-corrected human […] cells assessed as increase in iodide efflux by gamma counting. The series is classed as cell-based. In outline:
as §1

The target of series [9] is Cystic fibrosis transmembrane conductance regulator (Homo sapiens, UniProt P13569, F508DEL). The description is as §3. The series is classed as cell-based. In outline: as §1
Cystic fibrosis transmembrane conductance regulator (Homo sapiens, UniProt P13569, F508DEL), sequence (P13569 as listed by the source): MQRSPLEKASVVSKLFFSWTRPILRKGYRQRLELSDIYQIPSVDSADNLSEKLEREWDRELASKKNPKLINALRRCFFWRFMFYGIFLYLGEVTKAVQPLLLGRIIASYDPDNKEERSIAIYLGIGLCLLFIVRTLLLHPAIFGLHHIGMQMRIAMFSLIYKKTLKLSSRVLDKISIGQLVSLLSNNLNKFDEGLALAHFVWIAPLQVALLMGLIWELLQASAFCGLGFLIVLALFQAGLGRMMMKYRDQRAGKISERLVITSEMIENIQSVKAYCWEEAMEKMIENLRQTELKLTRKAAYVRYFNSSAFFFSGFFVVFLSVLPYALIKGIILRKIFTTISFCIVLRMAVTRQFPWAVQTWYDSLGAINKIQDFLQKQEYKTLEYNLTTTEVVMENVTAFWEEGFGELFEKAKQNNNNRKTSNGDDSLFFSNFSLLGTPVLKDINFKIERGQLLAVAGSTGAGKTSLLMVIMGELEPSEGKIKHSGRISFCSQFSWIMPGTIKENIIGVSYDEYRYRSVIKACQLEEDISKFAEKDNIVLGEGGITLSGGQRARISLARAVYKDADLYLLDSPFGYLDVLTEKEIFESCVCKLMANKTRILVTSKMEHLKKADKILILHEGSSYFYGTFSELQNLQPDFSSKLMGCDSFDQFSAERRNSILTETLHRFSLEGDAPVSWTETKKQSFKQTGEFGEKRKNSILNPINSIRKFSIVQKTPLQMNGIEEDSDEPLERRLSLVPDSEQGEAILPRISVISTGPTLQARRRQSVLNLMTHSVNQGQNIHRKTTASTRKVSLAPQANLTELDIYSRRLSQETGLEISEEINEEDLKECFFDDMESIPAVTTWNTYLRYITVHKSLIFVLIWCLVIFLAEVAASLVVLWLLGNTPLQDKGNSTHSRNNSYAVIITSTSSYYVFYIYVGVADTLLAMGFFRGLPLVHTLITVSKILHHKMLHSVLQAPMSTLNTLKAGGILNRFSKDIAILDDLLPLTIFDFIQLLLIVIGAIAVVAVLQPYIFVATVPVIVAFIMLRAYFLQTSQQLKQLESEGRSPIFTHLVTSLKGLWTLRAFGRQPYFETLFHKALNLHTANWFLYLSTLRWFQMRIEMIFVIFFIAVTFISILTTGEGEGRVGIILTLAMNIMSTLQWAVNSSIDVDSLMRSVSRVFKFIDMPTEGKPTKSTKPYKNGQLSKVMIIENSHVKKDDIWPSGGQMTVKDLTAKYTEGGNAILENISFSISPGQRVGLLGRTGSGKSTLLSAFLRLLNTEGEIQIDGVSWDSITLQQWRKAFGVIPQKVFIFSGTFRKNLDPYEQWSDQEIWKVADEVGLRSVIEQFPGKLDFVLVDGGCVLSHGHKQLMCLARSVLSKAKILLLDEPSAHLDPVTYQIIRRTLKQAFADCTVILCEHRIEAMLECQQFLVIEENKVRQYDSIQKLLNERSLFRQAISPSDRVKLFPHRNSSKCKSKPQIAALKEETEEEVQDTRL
The test system of series [10] is Rattus norvegicus. In words: Effect on salivary secretion in male Wistar rat assessed as net weight of saliva secreted at 30 uM, sc followed by treatment with 1 mM cholinergic inhibitor atropine. The series is classed as functional, organism-based. An outline of the steps:
(§4)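 Male Wistar rats (250–300 g) were held supine. Basal secretion was blocked with atropine (1 mM). Saline containing 1 mM atropine plus compound (30 µM), isoprenaline (10 µM) or both was then injected subcutaneously into the cheek. Saliva was collected on paper pieces changed every 4 min and weighed. Secretion rate = saliva weight / collection time (min) / body weight (g).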

The subject of series [11] is Rattus norvegicus. In words: Potentiation of isprenaline-induced salivary secretion in male Wistar rat assessed as net weight of saliva secreted at 30 uM, sc followed by treatment with 1 mM cholinergic inhibitor atropine. The class given is functional, organism-based. An outline of the steps: as §4

Cystic fibrosis transmembrane conductance regulator (Homo sapiens), P13569 [F508del], sequence (P13569 as listed by the source): as above

Turning to `CCn1cnc2c1N=CN1C2=N[C@](C)(C(=O)O)[C@@H](O)[C@@]1(C)O`, the result in series [1] was inactive.
Still for that read-out and setting: as for `C[C@]1(C(=O)O)N=C2c3ncn(CCCc4ccccc4)c3N=CN2[C@](C)(O)[C@@H]1O`, the entry is “inactive”; as for `C#CCn1cnc2c1N=CN1C2=N[C@](C)(C(=O)O)[C@@H](O)[C@@]1(C)O`, “inactive”.
`C=CCn1cnc2c1N=CN1C2=N[C@](C)(C(=O)O)[C@@H](O)[C@@]1(C)O`: the result in series [1], in series [4], in series [6] and in series [11] was Active. Besides, the Activity result in [2] is “Non-toxic”; in [8] it was “Dose-dependent effect”. Moreover, the negative-log EC50 (pEC50) in [3] was 5.12; in series [9] it was 3.98. Moreover, the result in [5], in series [7] and in [10] was inactive.
For the compound `Cn1cnc2c1N=CN1C2=N[C@](C)(C(=O)O)[C@@H](O)[C@@]1(C)O`, the outcome in series [1] was inactive.
In the case of `CCCCn1cnc2c1N=CN1C2=N[C@](C)(C(=O)O)[C@@H](O)[C@@]1(C)O`, the result in [1] was inactive.
Still for that read-out and setting: to `CC(C)n1cnc2c1N=CN1C2=N[C@](C)(C(=O)O)[C@@H](O)[C@@]1(C)O` belongs “inactive”; to `C[C@]1(C(=O)O)N=C2c3ncn(CCCO)c3N=CN2[C@](C)(O)[C@@H]1O`, “inactive”.
For `C[C@]1(C(=O)O)N=C2c3ncn(Cc4ccccc4)c3N=CN2[C@](C)(O)[C@@H]1O`, in [1], the outcome was inactive.
For `C=CCn1cnc2c1N=CN1C2=N[C@](C)(C(=O)O)[C@H](O)[C@]1(C)O`, the pEC50 in series [3] is 5.68.
